Data reported in ChEMBL document CHEMBL4602721, “Discovery of Potent Inhibitors against P-Glycoprotein-Mediated Multidrug Resistance Aided by Late-Stage Functionalization of a 2-(4-(Pyridin-2-yl)phenoxy)pyridine Analogue” (J Med Chem, 2020).
The source made the active and inactive calls. No cut-off for these calls is given here.

How the values were obtained:
[1] = Cytotoxicity against human KB-CV60 cells assessed as effect on cell proliferation at 2.5 to 5 uM measured after 48 hrs by SRB assay; format: cell-based
[2] = target: T1, ATP-dependent translocase ABCB1 (Homo sapiens, UniProt P08183); experiment: Reversal of ABCB1-mediated multidrug resistance in human SW620 cells assessed as reduction in Rh123 efflux at 0.01 to 0.5 uM incubated for 4 hrs by flow cytometry analysis; format: cell-based; conditions: sw-620, 4 h
Method in brief: (§1)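 Cells pre-loaded with rhodamine 123, then efflux monitored in SW620 and SW620/AD300 cells over a range of modulator levels; mean ± SD of three independent experiments.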

[3] = Cytotoxicity against human SW620/AD300 cells assessed as cell growth inhibition at 10 uM incubated for 48 hrs by SRB assay relative to control; format: cell-based; conditions: read-out: GI
SW620/AD300 = experiment: Downregulation of ABCB1 expression in human SW620/AD300 cells at 1 to 5 uM incubated for 48 hrs by Western blot analysis; format: functional, cell-based
Method in brief: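 SW620 and SW620/AD300 cells compared for ABCB1 level; SW620/AD300 treated at 0, 1.0, 2.0 or 5.0 μM for 48 h, then ABCB1 protein assessed.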

[4] = target: T2, Broad substrate specificity ATP-binding cassette transporter ABCG2 (Homo sapiens, UniProt Q9UNQ0); experiment: Reversal of ABCG2-mediated mitoxantrone resistance in human NCI-H460/MX20 cells assessed as potentiation of mitoxantrone-induced cytotoxicity by measuring change in mitoxantrone IC50 at 2.5 uM incubated for 48 hrs by SRB assay relative to mitoxantrone IC50; format: cell-based
T2 sequence (Q9UNQ0 whole entry): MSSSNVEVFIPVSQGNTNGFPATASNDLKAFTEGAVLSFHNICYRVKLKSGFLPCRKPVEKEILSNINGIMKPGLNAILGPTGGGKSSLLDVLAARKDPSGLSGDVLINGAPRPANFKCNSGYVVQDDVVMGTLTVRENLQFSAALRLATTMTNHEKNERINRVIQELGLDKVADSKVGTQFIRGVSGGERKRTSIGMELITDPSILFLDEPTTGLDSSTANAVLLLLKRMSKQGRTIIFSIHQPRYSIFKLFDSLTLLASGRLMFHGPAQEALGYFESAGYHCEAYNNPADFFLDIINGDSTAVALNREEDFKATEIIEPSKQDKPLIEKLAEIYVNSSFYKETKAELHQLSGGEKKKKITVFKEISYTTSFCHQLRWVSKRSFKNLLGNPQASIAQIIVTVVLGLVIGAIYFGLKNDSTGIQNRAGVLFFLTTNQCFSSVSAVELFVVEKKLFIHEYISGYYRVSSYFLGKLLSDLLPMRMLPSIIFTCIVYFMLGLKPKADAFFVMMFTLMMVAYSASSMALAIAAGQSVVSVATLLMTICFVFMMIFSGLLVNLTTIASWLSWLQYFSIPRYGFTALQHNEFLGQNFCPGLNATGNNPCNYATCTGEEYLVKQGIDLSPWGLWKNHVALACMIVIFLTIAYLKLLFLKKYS

SW-620 = experiment: Induction of Rh123 accumulation in human SW620 cells at 0.01 to 0.5 uM incubated for 4 hrs by flow cytometry; format: functional, cell-based
Method in brief: (§2)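 SW620 and SW620/AD300 cells exposed to 1 μg/mL rhodamine 123 with or without modulator; intracellular Rh123 content measured; mean ± SD of three independent experiments.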

K562/A02 [5] = experiment: Effect on tumor size of human K562/A02 cells xenografted in BALB/c mouse at 30 mg/kg, iv administered every 2 days for 14 days measured during compound dosing by caliper method; format: ADME, organism-based; conditions: in vivo
Method in brief: (§3)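 Mice bearing subcutaneous ABCB1-overexpressing K562/A02 xenografts treated with DOX alone, modulator alone, or combinations (verapamil as comparator) for 14 days; tumor volume measured every two days.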

K562/A02 [6] = experiment: Potentiation of DOX-induced anti tumor activity against human K562/A02 cells xenografted in BALB/c mouse assessed as reduction in tumor weight at 30 mg/kg, iv administered every 2 days for 14 days measured 24 hrs post-last dose; format: functional, organism-based
Method in brief: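 K562/A02 subcutaneous xenograft mice treated 14 days with DOX with or without modulator; tumors excised and weighed at Day 14.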

[7] = target: T2, Broad substrate specificity ATP-binding cassette transporter ABCG2; experiment: Reversal of ABCG2-mediated mitoxantrone resistance in human NCI-H460/MX20 cells assessed as potentiation of mitoxantrone-induced cytotoxicity by measuring change in mitoxantrone IC50 at 5 uM incubated for 48 hrs by SRB assay relative to mitoxantrone IC50; format: cell-based
[8] = target: T3, Multidrug resistance-associated protein 1 (Homo sapiens, UniProt P33527); experiment: Reversal of ABCC1-mediated vincristine resistance in human KB-CV60 cells assessed as potentiation of vincristine-induced cytotoxicity by measuring change in vincristine IC50 at 2.5 uM incubated for 48 hrs by SRB assay relative to vincristine IC50; format: cell-based
Method in brief: (§4)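 ABCC1-overexpressing KB-CV60 cells: vincristine IC50 determined alone or with modulator at 2.5 or 5 μM; MK571 25 μM reference; reversal fold calculated as IC50 ratio without/with modulator.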

[9] = Cytotoxicity against human NCI-H460/MX20 cells assessed as effect on cell proliferation at 2.5 to 5 uM measured after 48 hrs by SRB assay; format: cell-based
[10] = target: T1, ATP-dependent translocase ABCB1; experiment: Reversal of Pgp-mediated DOX resistance in human SW620/AD300 cells assessed as potentiation of DOX-induced cytotoxicity by measuring inhibition of cell proliferation at 1 uM incubated for 48 hrs by SRB assay (reference value: 5.3 +/- 3 %); format: cell-based
[11] = target: T1, ATP-dependent translocase ABCB1; experiment: Reversal of Pgp-mediated DOX resistance in human SW620/AD300 cells assessed as potentiation of DOX-induced cytotoxicity by measuring change in DOX IC50 at 1 uM incubated for 48 hrs by SRB assay relative to DOX alone; format: cell-based; conditions: sw620/ad300, 48 h
K562/A02 [12] = experiment: Potentiation of DOX-induced anti tumor activity against human K562/A02 cells xenografted in BALB/c mouse assessed as tumor size at 30 mg/kg, iv administered every 2 days for 14 days measured during compound dosing by caliper method (reference value: 610 mm3); format: functional; method in brief: as §3
[13] = target: T1, ATP-dependent translocase ABCB1; experiment: Reversal of ABCB1-mediated multidrug resistance in human SW620/AD300 cells assessed as reduction in Rh123 efflux incubated for 4 hrs by flow cytometry analysis; format: cell-based; conditions: sw620/ad300, 4 h; method in brief: as §1
[14] = target: T1, ATP-dependent translocase ABCB1; experiment: Reversal of ABCB1-mediated multidrug resistance in human SW620/AD300 cells assessed as increase in Rh123 accumulation at 0.01 to 0.5 uM incubated for 4 hrs by flow cytometry; format: cell-based; conditions: sw620/ad300, 4 h; method in brief: as §2
[15] = target: T1, ATP-dependent translocase ABCB1; experiment: Binding affinity to ABCB1 in human SW620/AD300 cells assessed as increase in thermal stability of ABCB1 at 20 uM incubated for 30 to 60 mins followed by heating at 40.5 to 59.5 degC by […]; format: cell-based; conditions: sw620/ad300, 20 µM
[16] = target: T3, Multidrug resistance-associated protein 1; experiment: Reversal of ABCC1-mediated vincristine resistance in human KB-CV60 cells assessed as potentiation of vincristine-induced cytotoxicity by measuring change in vincristine IC50 at 5 uM incubated for 48 hrs by SRB assay relative to vincristine IC50; format: cell-based; method in brief: as §4

T1 sequence (P08183 whole entry): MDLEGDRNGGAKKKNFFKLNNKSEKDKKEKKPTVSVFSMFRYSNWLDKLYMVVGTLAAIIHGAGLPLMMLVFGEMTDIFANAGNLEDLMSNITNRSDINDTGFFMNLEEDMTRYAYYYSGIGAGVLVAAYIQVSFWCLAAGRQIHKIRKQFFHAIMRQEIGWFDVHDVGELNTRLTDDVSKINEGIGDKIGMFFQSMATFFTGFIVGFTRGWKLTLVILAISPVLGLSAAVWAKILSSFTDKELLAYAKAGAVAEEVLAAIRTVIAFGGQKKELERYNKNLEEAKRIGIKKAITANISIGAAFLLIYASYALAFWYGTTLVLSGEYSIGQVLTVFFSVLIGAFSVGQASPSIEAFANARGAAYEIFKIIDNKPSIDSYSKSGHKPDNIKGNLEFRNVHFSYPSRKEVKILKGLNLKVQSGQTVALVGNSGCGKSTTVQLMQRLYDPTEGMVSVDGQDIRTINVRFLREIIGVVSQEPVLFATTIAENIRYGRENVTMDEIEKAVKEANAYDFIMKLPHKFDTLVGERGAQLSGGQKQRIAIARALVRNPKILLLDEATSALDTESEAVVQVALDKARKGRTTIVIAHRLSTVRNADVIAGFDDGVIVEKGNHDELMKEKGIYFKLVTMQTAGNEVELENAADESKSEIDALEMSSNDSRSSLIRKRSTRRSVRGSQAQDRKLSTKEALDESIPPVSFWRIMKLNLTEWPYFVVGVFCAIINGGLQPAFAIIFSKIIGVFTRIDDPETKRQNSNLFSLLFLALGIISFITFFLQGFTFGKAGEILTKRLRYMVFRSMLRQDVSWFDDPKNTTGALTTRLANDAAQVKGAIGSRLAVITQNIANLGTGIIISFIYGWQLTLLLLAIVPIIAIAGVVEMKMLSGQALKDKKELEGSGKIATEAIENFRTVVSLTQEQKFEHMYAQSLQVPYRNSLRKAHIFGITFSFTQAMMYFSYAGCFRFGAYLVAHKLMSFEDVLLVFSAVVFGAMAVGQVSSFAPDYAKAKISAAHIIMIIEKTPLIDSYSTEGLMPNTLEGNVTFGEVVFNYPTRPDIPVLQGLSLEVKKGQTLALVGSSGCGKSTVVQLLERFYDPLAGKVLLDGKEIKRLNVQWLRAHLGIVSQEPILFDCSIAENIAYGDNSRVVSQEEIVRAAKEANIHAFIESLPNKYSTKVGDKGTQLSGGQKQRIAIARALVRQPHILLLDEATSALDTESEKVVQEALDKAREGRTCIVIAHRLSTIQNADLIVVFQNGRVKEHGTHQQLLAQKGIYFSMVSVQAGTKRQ
T3 sequence (P33527 whole entry): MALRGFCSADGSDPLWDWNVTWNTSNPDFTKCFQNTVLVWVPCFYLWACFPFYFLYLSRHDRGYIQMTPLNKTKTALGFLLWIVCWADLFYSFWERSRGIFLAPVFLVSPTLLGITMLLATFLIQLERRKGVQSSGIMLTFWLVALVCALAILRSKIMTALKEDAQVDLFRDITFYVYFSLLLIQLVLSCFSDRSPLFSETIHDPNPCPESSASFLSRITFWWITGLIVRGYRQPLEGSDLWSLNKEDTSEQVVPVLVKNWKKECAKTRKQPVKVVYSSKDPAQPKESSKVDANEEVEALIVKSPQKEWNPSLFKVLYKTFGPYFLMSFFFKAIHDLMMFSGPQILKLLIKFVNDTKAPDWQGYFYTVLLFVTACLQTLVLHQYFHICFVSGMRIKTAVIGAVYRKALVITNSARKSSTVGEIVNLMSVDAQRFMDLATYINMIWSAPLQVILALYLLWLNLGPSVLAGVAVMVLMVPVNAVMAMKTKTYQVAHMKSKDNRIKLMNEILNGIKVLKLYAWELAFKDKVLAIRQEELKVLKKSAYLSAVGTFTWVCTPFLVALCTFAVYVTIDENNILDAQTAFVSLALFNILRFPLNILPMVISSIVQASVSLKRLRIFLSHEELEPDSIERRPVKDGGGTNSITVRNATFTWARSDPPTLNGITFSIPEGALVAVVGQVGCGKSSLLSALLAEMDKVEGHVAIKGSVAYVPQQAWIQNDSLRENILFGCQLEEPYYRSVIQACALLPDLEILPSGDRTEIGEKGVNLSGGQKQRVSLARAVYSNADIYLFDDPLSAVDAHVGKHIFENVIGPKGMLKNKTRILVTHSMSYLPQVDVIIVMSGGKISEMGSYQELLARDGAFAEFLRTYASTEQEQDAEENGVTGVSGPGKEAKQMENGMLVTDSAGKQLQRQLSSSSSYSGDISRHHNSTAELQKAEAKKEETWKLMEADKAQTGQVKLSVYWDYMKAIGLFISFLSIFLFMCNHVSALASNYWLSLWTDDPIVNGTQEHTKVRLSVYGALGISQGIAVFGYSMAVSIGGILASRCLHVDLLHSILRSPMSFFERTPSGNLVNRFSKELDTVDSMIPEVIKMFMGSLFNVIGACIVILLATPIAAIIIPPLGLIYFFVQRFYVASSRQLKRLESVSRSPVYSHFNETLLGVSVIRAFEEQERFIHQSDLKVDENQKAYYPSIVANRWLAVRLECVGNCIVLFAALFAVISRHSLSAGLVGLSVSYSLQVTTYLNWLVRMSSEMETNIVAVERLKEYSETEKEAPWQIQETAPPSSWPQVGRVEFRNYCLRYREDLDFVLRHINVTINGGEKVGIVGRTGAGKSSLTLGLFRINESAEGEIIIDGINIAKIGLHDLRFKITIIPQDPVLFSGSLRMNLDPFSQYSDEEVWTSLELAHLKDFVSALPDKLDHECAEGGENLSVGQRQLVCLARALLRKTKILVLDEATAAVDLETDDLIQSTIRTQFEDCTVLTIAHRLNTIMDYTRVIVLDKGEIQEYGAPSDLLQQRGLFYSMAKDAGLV

Activity [2]: Not Active | Activity [13]: Dose-dependent effect | Activity [14]: Active | Activity [15]: Active
SMILES: COc1cc2c(cc1OC)CN(CCc1ccc(NC(=O)/C=C/c3ccc(Oc4ccc(-c5ccccn5)c(Cl)c4)nc3)cc1)CC2
Activity [1]: Non-Toxic | inhibition at 48 h, 10 µM [3]: 9.7% | Activity (SW620/AD300): inactive | fold change (FC) [4]: 0.99 | Activity (SW-620): inactive | Activity (K562/A02 [5]): Non-Toxic | Activity (K562/A02 [6]): Active | fold change (FC) [7]: 2.32 | fold change (FC) [8]: 1.12 | Activity [9]: Non-Toxic | inhibition at 1 µM [10]: 60.3% | fold change (FC) [11]: 59.63 | Activity (K562/A02 [12]): 437 mm3 | fold change (FC) [16]: 1.43
